Values after ≈ are worked out from the molar mass of the structure shown.
Tests used:
HL-60 [1] = test: Tumor necrosis factor-alpha production in human leukemia cell line (HL-60) stimulated with 10 nM 12-O-tetradecanoylphorbol 13-acetate (TPA) at 30 uMolar.; type: functional
Outline: (§1)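 HL-60 cells at 5 × 10⁵/mL in RPMI1640 + 10% FBS were co-treated with 30 μM test compound and either 10 nM TPA or 50 nM OA for 16 h at 37 °C. Culture-medium TNF-α was measured by ELISA and expressed as % of inducer-alone control. Cell counts were taken at harvest. Assays were run in duplicate or triplicate (mean taken), at least three times.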

WI-38 [2] = test: In vitro cytotoxicity against human embryonic lung fibroblast WI-38 cells.; type: functional, cell-based
Outline: (§2)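 WI-38 human embryonic lung fibroblasts (5 × 10³ cells/well) in RPMI1640 + 10% FCS were exposed to graded concentrations of compound for 48 h at 37 °C. Viability was read by WST-1 with 1-methoxy PMS (2 h, 37 °C; absorbance at 450 nm). IC50 was reported in μg/mL, with the μM equivalent in parentheses.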

HL-60 [3] = test: Tumor necrosis factor-alpha production in human leukemia cell line (HL-60) stimulated with 50 nM okadaic acid (OA), at 30 uMolar.; type: functional; outline: as §1
HL-60 [4] = test: Amount of tumor necrosis factor-alpha produced by human leukemia cell line (HL-60) stimulated with 10 nM12-O-tetradecanoylphorbol 13-acetate (TPA) at 0.3 uM, measured by ELISA; type: functional
Outline: (§3)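 HL-60 cells (2.5 × 10⁵ in 0.5 mL, i.e. 5 × 10⁵/mL), growing exponentially in RPMI1640 + 10% FBS, were exposed to 10 nM TPA or 50 nM OA together with 0.3 μM test compound for 16 h at 37 °C. Secreted TNF-α was quantified by ELISA and expressed as % of inducer-alone production. Each run was done in duplicate or triplicate (mean taken) and repeated at least three times.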

HL-60 [5] = test: Inhibition of 50 nM okadaic acid induced tumor necrosis factor-alpha production in human leukemia cell line (HL-60) by 0.3 uM.; type: functional; outline: as §3
WI-38 [6] = test: The cytotoxicity of the compounds assessed using human embryonic lung fibroblast WI-38 cells at (8 micro M); type: functional, cell-based; outline: as §2
WI-38 [7] = test: The cytotoxicity of the compounds assessed using human embryonic lung fibroblast WI-38 cells at (97 micro M); type: functional, cell-based; outline: as §2
WI-38 [8] = test: The cytotoxicity of the compounds assessed using human embryonic lung fibroblast WI-38 cells at (264 micro M); type: functional, cell-based; outline: as §2
WI-38 [9] = test: The cytotoxicity of the compounds assessed using human embryonic lung fibroblast WI-38 cells at (40 micro M); type: functional, cell-based; outline: as §2
WI-38 [10] = test: The cytotoxicity of the compounds assessed using human embryonic lung fibroblast WI-38 cells at (20 micro M); type: functional, cell-based; outline: as §2
WI-38 [11] = test: The cytotoxicity of the compounds assessed using human embryonic lung fibroblast WI-38 cells at (95 micro M); type: functional, cell-based; outline: as §2
WI-38 [12] = test: The cytotoxicity of the compounds assessed using human embryonic lung fibroblast WI-38 cells at (87 micro M); type: functional, cell-based; outline: as §2
WI-38 [13] = test: The cytotoxicity of the compounds assessed using human embryonic lung fibroblast WI-38 cells at (136 micro M); type: functional, cell-based; outline: as §2
HL-60 [14] = test: Amount of tumor necrosis factor-alpha produced by human leukemia cell line (HL-60) stimulated with 10 nM12-O-tetradecanoylphorbol 13-acetate (TPA) at 0.3 uM, measured by ELISA.; type: functional; outline: as §3
HL-60 [15] = test: Amount of tumor necrosis factor-alpha produced in human leukemia cell line (HL-60) stimulated with 10 nM12-O-tetradecanoylphorbol 13-acetate (TPA) at 0.3 micro M, measured by ELISA.; type: functional; outline: as §3
HL-60 [16] = test: Amount of tumor necrosis factor-alpha produced by human leukemia cell line (HL-60) stimulated with 50 nM okadaic acid (OA), at 0.3 uM, measured by ELISA.; type: functional; outline: as §3
WI-38 [17] = test: The cytotoxicity of the compounds assessed using human embryonic lung fibroblast WI-38 cells at (2.3 micro M); type: functional, cell-based; outline: as §2
WI-38 [18] = test: The cytotoxicity of the compounds assessed using human embryonic lung fibroblast WI-38 cells at (83 micro M); type: functional, cell-based; outline: as §2

| Compound | Amount of TNF-alpha (HL-60 [1]) | IC50 (WI-38 [2]) | Amount of TNF-alpha (HL-60 [3]) | Amount of TNF-alpha (HL-60 [4]) | Amount of TNF-alpha (HL-60 [5]) | also measured |
| --- | --- | --- | --- | --- | --- | --- |
| CC(C)c1cccc(C(C)C)c1N1C(=O)c2c(Cl)c(Cl)c(Cl)c(Cl)c2C1=O | 250% | > 100 µg/mL | 19% |  |  |  |
| C[C@H](c1cccc2ccccc12)N1C(=O)c2c(F)c(F)c(F)c(F)c2C1=O |  |  |  | 100% | 2% | IC50 (WI-38 [6]): 2.8 µg/mL (≈ 7.5 µM) |
| C[C@H](C1CCCCC1)N1C(=O)c2c(F)c(F)c(F)c(F)c2C1=O |  | > 100 µg/mL |  | 98% | 10% |  |
| C[C@@H](c1ccc([N+](=O)[O-])cc1)N1C(=O)c2c(F)c(F)c(F)c(F)c2C1=O |  |  |  | 268% | 32% |  |
| CC[C@H](c1ccccc1)N1C(=O)c2c(F)c(F)c(F)c(F)c2C1=O |  |  |  | 111% | 67% |  |
| CC(=O)Nc1ccc([C@@H](C)N2C(=O)c3c(F)c(F)c(F)c(F)c3C2=O)cc1 |  |  |  | 220% | 55% |  |
| Cc1cccc(C(C)C)c1N1C(=O)c2ccccc2C1=O | 234% |  | 33% |  |  | IC50 (WI-38 [7]): 28.1 µg/mL (≈ 101 µM) |
| CC(C)c1cccc(C(C)C)c1N1C(=O)c2cccc(O)c2C1=O | 239% | > 100 µg/mL | 64% |  |  |  |
| CC(C)c1cccc(N2C(=O)c3ccccc3C2=O)c1 | 158% | > 100 µg/mL | 105% |  |  |  |
| C[C@H](c1ccc(N)cc1)N1C(=O)c2c(F)c(F)c(F)c(F)c2C1=O |  |  |  | 241% | 27% |  |
| CC(C)c1cccc(C(C)C)c1N1C(=O)c2cccc([N+](=O)[O-])c2C1=O | 792% |  | 54% |  |  | IC50 (WI-38 [8]): 93.1 µg/mL (≈ 264 µM) |
| C[C@H](c1ccccc1)N1C(=O)c2c(F)c(F)c(F)c(F)c2C1=O |  |  |  | 97% | 2% | IC50 (WI-38 [9]): 12.8 µg/mL (≈ 39.6 µM) |
| Cc1cccc(C)c1N1C(=O)c2ccccc2C1=O | 161% | > 100 µg/mL | 40% |  |  |  |
| CCc1cccc(C(C)C)c1N1C(=O)c2ccccc2C1=O | 255% |  | 26% |  |  | IC50 (WI-38 [10]): 6 µg/mL (≈ 20.5 µM) |
| CC(C)c1cccc(C(C)C)c1N1C(=O)c2ccccc2C1=S | 1252% |  | 0% |  |  | IC50 (WI-38 [11]): 30.8 µg/mL (≈ 95.2 µM) |
| C[C@@H](c1cccc2ccccc12)N1C(=O)c2c(F)c(F)c(F)c(F)c2C1=O |  |  |  | 101% | 101% | IC50 (WI-38 [6]): 2.8 µg/mL (≈ 7.5 µM) |
| O=C1c2c(F)c(F)c(F)c(F)c2C(=O)N1[C@@H]1CCc2ccccc21 |  |  |  | 233% | 43% | IC50 (WI-38 [12]): 30.3 µg/mL (≈ 90.4 µM) |
| C[C@@H](C1CCCCC1)N1C(=O)c2c(F)c(F)c(F)c(F)c2C1=O |  | > 100 µg/mL |  | 124% | 65% |  |
| O=C1c2ccccc2C(=O)N1c1ccccc1 [N-PHENYL-PHTHALIMIDE] | 100% | > 100 µg/mL | 61% |  |  |  |
| CCc1cccc(CC)c1N1C(=O)c2ccccc2C1=O | 453% |  | 53% |  |  | IC50 (WI-38 [13]): 38 µg/mL (≈ 136 µM) |
| CC(=O)Nc1ccc([C@H](C)N2C(=O)c3c(F)c(F)c(F)c(F)c3C2=O)cc1 |  |  |  |  | 80% | Amount of TNF-alpha (HL-60 [14]): 268% |
| CC(C)c1cccc(C(C)C)c1N1C(=O)c2ccccc2C1=O | 602% | > 100 µg/mL | 21% |  |  |  |
| CC(C)c1cccc(C(C)C)c1N1C(=O)c2c(F)c(F)c(F)c(F)c2C1=O |  |  |  |  |  | Amount of TNF-alpha (HL-60 [15]): 375%; Amount of TNF-alpha (HL-60 [16]): 0%; IC50 (WI-38 [17]): 0.9 µg/mL (≈ 2.37 µM) |
| Cc1ccccc1N1C(=O)c2ccccc2C1=O | 100% | > 100 µg/mL | 68% |  |  |  |
| C[C@@H](c1ccccc1)N1C(=O)c2c(F)c(F)c(F)c(F)c2C1=O |  |  |  | 143% | 70% | IC50 (WI-38 [18]): 26.8 µg/mL (≈ 82.9 µM) |
